PGC1a acetyl inh: lowers PGC1a acetylation signal in U2OS cells | inhibition, % at 15.6 µM | 350,000 tested, 0.17% active | AlphaScreen anti-acetyl-lysine; with virally co-expressed GCN5 acetyltransferase;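 active = every replicate shows inhibition of at least 40%; inconclusive = mean inhibition at least 40% but some replicate below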
GSIS activator: GLuc luminescence reporter in INS-1E cells, primary screen for activators of glucose-dependent secretion of insulin | INS-1E GLuc reporter insulin secretion, 2-3 h | activation, % at 16.6 µM | 370,000 tested, 0.61% active | AID 743287;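 active = lowest replicate activation of at least 40%, so every replicate reaches that level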
PAX8 reporter: inhibitors of PAX8 transcriptional activity in RMG-I cells. RMG-I TPO-luciferase reporter, SteadyGlo, 24 h. inhibition, % at 12.6 µM. 360,000 tested, 1.2% active. AID 652154;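 active = mean replicate inhibition at least 60% with every replicate also reaching 60%; inconclusive = only one of the two criteria is met; inactive = mean below 60% and not all replicates reaching 60%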;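 also: luciferase light reporting Pax8 driven TPO promoter activity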
MLL AF4-AF9 inh: MLL-AF4/AF9 protein interaction inhibition; P42568; AlphaScreen, biotin-AF4 peptide binding to FLAG-AF9; 350,000 tested, 0.47% active; inhibition, % at 10 µM; AID 651704;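 active = every replicate reaching a set inhibition limit, whatever the replicate mean, cut at about 25% in these data; inconclusive = mean inhibition reaches that limit but some replicates miss it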
Target sequence (P42568 whole entry, looked up): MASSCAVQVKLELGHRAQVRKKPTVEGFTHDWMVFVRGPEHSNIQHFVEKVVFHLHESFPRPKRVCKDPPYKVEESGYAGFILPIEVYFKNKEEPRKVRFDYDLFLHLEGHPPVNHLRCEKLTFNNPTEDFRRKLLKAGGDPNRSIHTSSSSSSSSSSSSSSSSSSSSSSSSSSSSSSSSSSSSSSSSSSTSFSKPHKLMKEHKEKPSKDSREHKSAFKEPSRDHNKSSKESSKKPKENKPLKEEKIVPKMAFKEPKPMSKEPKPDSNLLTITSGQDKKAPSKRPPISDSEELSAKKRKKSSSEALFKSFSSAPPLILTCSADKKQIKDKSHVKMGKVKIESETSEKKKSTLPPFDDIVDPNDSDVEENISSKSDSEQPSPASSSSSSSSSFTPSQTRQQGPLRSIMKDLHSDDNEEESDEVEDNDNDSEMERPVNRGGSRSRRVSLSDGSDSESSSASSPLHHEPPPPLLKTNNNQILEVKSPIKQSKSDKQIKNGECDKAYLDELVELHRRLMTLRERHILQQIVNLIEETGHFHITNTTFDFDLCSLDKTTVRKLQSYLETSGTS
EWS-Fli block: blocks EWS/Fli oncoprotein-driven transcription; inhibition, % at 12.6 µM; 350,000 tested, 0.67% active; A673 NR0B1-luciferase reporter, viability-normalised; AID 651661;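 active = mean inhibition of at least 50% after viability correction, with every replicate also passing that limit; inconclusive = mean reaches 50% but only one of two replicates passes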;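 also: firefly luciferase signal divided by Alamar Blue viability fluorescence both relative to DMSO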
XiGFP reactiv: X-chromosome reactivation activator | XiGFP mouse fibroblasts, % GFP-positive cells imaging, 3 d; cells co-treated with 5-aza-dC sensitizer; scaled so ellipticine positive control = 100% | activation, % at 7.58 µM | 360,000 tested, 0.055% active | AID 743238;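 active = mean normalized replicate activation at least 10% and every replicate at or above 10%; inconclusive = only one of the two criteria met; inactive = mean below 10% and not all replicates reach 10%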
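System: SV40-immortalized XiGFP fibroblast cells, line 68-5-11 / Incubation: 3-day compound exposure, then 15 min fixation at room temperature / Compound: single concentration per compound, delivered by pin transfer / Buffer or medium: DMEM plus 5-aza-dC sensitizer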
Hits are given with their value; - = inactive; ? = inconclusive; . = no result given. A selection: hits, their analogues and other compounds. The true share with any hit is near 2.1%.

SMILES | PGC1a acetyl inh | GSIS activator | PAX8 reporter | MLL AF4-AF9 inh | EWS-Fli block | XiGFP reactiv
C[C@@H]1CN([C@H](C)CO)C(=O)Cc2cc(N(C)C)ccc2O[C@H]1CN(C)Cc1ccc(-c2ccccc2)cc1 | - | - | - | 35.6 | - | -
Cc1ccc(S(=O)(=O)Nc2ccc3c(c2)C(=O)N([C@@H](C)CO)C[C@H](C)[C@@H](CN(C)S(=O)(=O)c2ccc(F)cc2)OCCCC[C@@H](C)O3)cc1 | - | - | - | - | - | -
O=C(c1ccccn1)N1CC2(C1)[C@H](c1ccccc1)[C@@H](CO)N2C(=O)C1CC1 | - | - | - | - | - | -
COc1ccccc1C#Cc1ccc2c(c1)O[C@@H](CN(C)Cc1cncnc1)[C@H](C)CN([C@H](C)CO)S2(=O)=O | - | - | 86 | - | - | -
COc1ccc2c3c(n(C)c2c1)[C@H](CO)NCC31CCN(S(=O)(=O)c2cccc(F)c2)CC1 | - | - | . | - | - | -
CCCc1ccc(-c2ccc(/C=C/C(=O)O)cc2)nc1 | . | - | - | - | 56 | -
COc1ccc(S(=O)(=O)Nc2ccc3c(c2)CC(=O)N([C@@H](C)CO)C[C@@H](C)[C@H](CN(C)S(=O)(=O)c2ccc(Cl)cc2)O3)cc1 | - | - | - | - | - | -
COc1ccc(N2CCN(C(=O)c3ccc(CS(=O)Cc4ccc(Cl)cc4)o3)CC2)cc1 (centres undefined) | - | - | - | - | - | -
Nc1nc(N)c2cc(Sc3ccc(Cl)cc3)ccc2n1 | - | 187 | - | - | - | -
C[C@@H]1CN([C@@H](C)CO)S(=O)(=O)c2ccc(C#CC(C)(C)O)cc2O[C@@H]1CN(C)Cc1ccc(-c2ccccc2)cc1 | - | - | . | - | - | -
O=C(c1cccnc1)N1CC(=O)N2[C@H](CO)[C@@H](c3ccc(/C=C/c4ccccc4)cc3)[C@H]2C1 | - | - | - | 27.2 | - | -
COc1cc(-c2c(CCO)sc3ccccc23)cc(OC)c1OC | . | - | - | - | 56 | -
Cc1ccc(S(=O)(=O)/N=c2\sccn2C)cc1 | - | . | - | . | . | .
CCN1CCN(CCNC(=O)c2ccc(/C=C3/Sc4ccccc4N(Cc4ccccc4C)C3=O)cc2)CC1 | - | - | - | - | - | -
COc1ccc(-c2nc3cccc(C)n3c2NCc2ccco2)cc1OC | - | 65 | . | . | . | .
Cc1ccc2sc(N3CCN(C(=O)c4ccc([N+](=O)[O-])o4)CC3)nc2c1C | - | 87 | - | - | - | -
C[C@@H]1C(=O)NCCC=CC[C@H](C)Oc2ccccc2C(=O)N1C (mixture of isomers) | . | - | . | . | . | -
C[C@H](CO)N1C[C@H](C)[C@@H](CN(C)CC2CC2)OCc2ccccc2-c2c(n(C)c3ccccc23)C1=O | . | - | . | . | . | -
CC(C)NC(=O)Nc1ccc2c(c1)C(=O)N([C@@H](C)CO)C[C@H](C)[C@H](CN(C)C(=O)NC1CCCCC1)O2 | - | - | - | - | . | -
CO[C@@H](CN(C)S(=O)(=O)c1ccc(Cl)cc1)[C@@H](C)CN(Cc1ccccc1Cl)[C@@H](C)CO | - | - | . | - | - | -
COCC(=O)N1CC[C@H]2[C@H](CO)Nc3ccc(C#Cc4ccc(OC)cc4)cc3[C@H]21 | - | - | . | - | . | -
COc1ccc(C2CC(O)(c3ccccc3)Oc3cc(OC)c(OC)c(OC)c32)cc1 (centres undefined) | - | - | - | - | - | -
COc1ccc(Cl)cc1NC(=O)CN(C)CC(=O)N1CC(=O)Nc2ccccc21 | - | . | - | - | - | -
COc1ccc(Cc2c(-c3ccc(OC)c(OC)c3)nc3c(C)cc(Br)cn23)c(C)c1 | - | - | 66 | - | - | -
O=C(C[C@H]1CC[C@@H](NC(=O)Nc2ccc3c(c2)OCO3)[C@@H](CO)O1)NCc1ccc(F)cc1 | - | - | - | - | - | -
SMILES | PGC1a acetyl inh | GSIS activator | PAX8 reporter | MLL AF4-AF9 inh | EWS-Fli block | XiGFP reactiv
OC[C@@H]1[C@@H](c2ccc(C#CC3(O)CCCC3)cc2)[C@@H]2CN(Cc3ccccc3F)CCCCN12 | - | - | - | - | - | -
O=C(C[C@@H]1C[C@H]2c3cc(NC(=O)c4cccnc4)ccc3O[C@H]2[C@H](CO)O1)NCc1ccccc1 | - | - | - | - | - | -
COc1cc(NC(=O)c2cc(C)on2)cc(C(=O)Nc2cccc(C(F)(F)F)c2)c1 | . | - | 86 | - | - | -
CCCC(=O)C1=C(O)C(C(=O)OC)C(C)(C)CC1=Nc1ccc(OC)cc1 (centres undefined) | 46 | - | - | - | - | -
CCOC(=O)Cn1c(=NC(=O)CN2C(=O)CCC2=O)sc2cc(S(N)(=O)=O)ccc21 | . | - | - | - | - | -
C[C@H]1CN([C@@H](C)CO)S(=O)(=O)c2ccc(C#Cc3ccncc3)cc2O[C@H]1CN(C)C(=O)Nc1ccc2c(c1)OCO2 | - | - | 64.8 | - | - | -
Cc1nc2ccccc2c2nc(N)nn12 | - | . | . | . | . | .
